Assay results as given in ChEMBL document CHEMBL5712912, “Abnormal overexpression of G9a in melanoma cells promotes cancer progression via upregulation of the Notch1 signaling pathway” (Aging (Albany NY), 2020).
The source made the active and inactive calls. The rule behind the calls is not given here.

Tests used:
A-375 [1] = experiment: Antiproliferative activity against human A-375 cells overexpressing NICD assessed as reduction in cell proliferation at 2 uM by CCK-8 assay; format: functional, cell-based
In short: (§1)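 CCK8 proliferation assay. M14 or A375 cells, NICD plasmid-transfected where stated, were seeded at about 1000 cells per well, with 0.1% DMSO-treated cells as control. CCK8 reagent was added every 24 h and incubated 90 min at 37 °C, then OD read at 450 nm to build a proliferation curve. IC50 came from a dose-dependent viability series in A375.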

[2] = Toxicity in human A-375 cells xenografted nude mouse assessed as change in body weight at 5 mg/kg, ip administered every other day for 10 days and measured during compound dosing; format: organism-based; settings: in vivo, 240 h, time 10 day
In short: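 Male nude mice, 6 weeks old, were given A375 cells (2X 106) subcutaneously. After one week, animals with palpable xenografts were randomised into two groups: DMSO vehicle, or compound at 5 mg/kg i.p. every other day for 10 days. Tumour volume was measured, and body weight was monitored.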

[3] = target: T1, Histone-lysine N-methyltransferase EHMT2 (Homo sapiens) (UniProt Q96KQ7); experiment: Inhibition of G9a in human A-375 cells assessed as decrease in Hes1 expression at 2 uM by Western blot analysis; format: cell-based
T1 sequence (whole entry): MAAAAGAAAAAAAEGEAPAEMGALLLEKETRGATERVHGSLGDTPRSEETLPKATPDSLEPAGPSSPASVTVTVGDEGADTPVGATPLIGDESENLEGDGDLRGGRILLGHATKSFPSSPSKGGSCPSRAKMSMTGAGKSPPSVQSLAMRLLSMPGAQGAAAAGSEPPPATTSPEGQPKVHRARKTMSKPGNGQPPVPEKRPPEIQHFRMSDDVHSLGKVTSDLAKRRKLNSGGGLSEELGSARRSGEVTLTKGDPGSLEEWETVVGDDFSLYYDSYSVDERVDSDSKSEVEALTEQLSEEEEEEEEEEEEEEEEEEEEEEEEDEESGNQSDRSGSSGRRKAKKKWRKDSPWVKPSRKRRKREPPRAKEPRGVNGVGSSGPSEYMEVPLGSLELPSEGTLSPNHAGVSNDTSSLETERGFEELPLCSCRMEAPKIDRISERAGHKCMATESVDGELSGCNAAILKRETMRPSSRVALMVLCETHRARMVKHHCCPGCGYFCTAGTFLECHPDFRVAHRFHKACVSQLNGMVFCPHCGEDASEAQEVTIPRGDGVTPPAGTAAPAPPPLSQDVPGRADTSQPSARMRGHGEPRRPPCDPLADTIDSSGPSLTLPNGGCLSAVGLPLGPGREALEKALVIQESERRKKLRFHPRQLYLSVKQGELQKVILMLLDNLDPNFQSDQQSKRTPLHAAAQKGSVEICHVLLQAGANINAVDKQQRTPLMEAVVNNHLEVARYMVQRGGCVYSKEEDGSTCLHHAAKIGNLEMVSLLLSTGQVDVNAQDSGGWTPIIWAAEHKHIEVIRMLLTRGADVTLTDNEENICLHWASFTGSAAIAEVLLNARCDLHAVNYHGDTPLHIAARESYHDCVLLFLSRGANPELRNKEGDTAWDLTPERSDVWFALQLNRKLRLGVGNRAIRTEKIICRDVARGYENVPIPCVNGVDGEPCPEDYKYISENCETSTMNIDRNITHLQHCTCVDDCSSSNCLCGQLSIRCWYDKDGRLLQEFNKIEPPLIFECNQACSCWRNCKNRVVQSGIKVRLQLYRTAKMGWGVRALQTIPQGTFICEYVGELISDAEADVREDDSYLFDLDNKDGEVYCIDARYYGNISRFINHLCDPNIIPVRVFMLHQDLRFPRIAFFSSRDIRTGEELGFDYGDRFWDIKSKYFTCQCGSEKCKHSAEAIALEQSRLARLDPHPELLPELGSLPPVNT

M14 [4] = experiment: Induction of apoptosis in human M14 cells overexpressing NCID assessed as late apoptotic cells by Annexin V-FITC/PI staining based flow cytometry (Rvb-3.10%); format: functional; settings: dose 2 µM
M14 [5] = experiment: Induction of apoptosis in human M14 cells assessed as early apoptotic cells at 2 uM by Annexin V-FITC/PI staining based flow cytometry (reference value: 0.43%); format: functional
[6] = target: T1, Histone-lysine N-methyltransferase EHMT2 (Homo sapiens); experiment: Inhibition of G9a in human M14 cells assessed as decrease in Notch1 expression at 2 uM by Western blot analysis; format: cell-based
M14 [7] = experiment: Antiinvasive activity against human M14 cells overexpressing NICD at 2 uM by transwell assay; format: functional, cell-based
In short: (§2)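 Transwell assay in M14 or A375 cells cultured in high-glucose DMEM with 10% FBS and penicillin/streptomycin; NICD overexpression plasmid transfected with Lipofectamine 2000. Invasion inserts coated with Matrigel diluted 1:6 in serum-free 1640 medium and set at 37 °C for 4 h; migration inserts uncoated, 5000 cells seeded. Control cells received DMSO. Migrated or invaded cells counted.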

M14 [8] = experiment: Antiproliferative activity against human M14 cells assessed as reduction in cell proliferation at 2 uM by CCK-8 assay; format: functional, cell-based; in short: as §1
A-375 [9] = experiment: Induction of apoptosis in human A-375 cells overexpressing […] assessed as late apoptotic cells by Annexin V-FITC/PI staining based flow cytometry (Rvb-3.10%); format: functional; settings: dose 2 µM
A-375 [10] = experiment: Induction of apoptosis in human A-375 cells assessed as live cells at 2 uM by Annexin V-FITC/PI staining based flow cytometry (reference value: 95.1%); format: functional
A-375 [11] = experiment: Antimigratory activity against human A-375 cells at 2 uM by transwell assay; format: functional, cell-based; in short: as §2
M14 [12] = experiment: Antiproliferative activity against human M14 cells overexpressing NICD assessed as reduction in cell proliferation at 2 uM by CCK-8 assay; format: functional, cell-based; in short: as §1
A-375 [13] = experiment: Antiinvasive activity against human A-375 cells at 2 uM by transwell assay; format: functional, cell-based; in short: as §2
M14 [14] = experiment: Antimigratory activity against human M14 cells at 2 uM by transwell assay; format: functional, cell-based; in short: as §2
A-375 [15] = experiment: Antiinvasive activity against human A-375 cells overexpressing NICD at 2 uM by transwell assay; format: functional, cell-based; in short: as §2
A-375 [16] = experiment: Induction of apoptosis in human A-375 cells assessed as necrotic cells at 2 uM by Annexin V-FITC/PI staining based flow cytometry (reference value: 1.34%); format: functional
A-375 [17] = experiment: Antimigratory activity against human A-375 cells overexpressing NICD at 2 uM by transwell assay; format: functional, cell-based; in short: as §2
A-375 [18] = experiment: Cytotoxicity against human A-375 cells assessed as effect on cell survival at <0.5 nM by CCK-8 assay; format: functional, cell-based
M14 [19] = experiment: Induction of apoptosis in human M14 cells overexpressing NCID assessed as live cells by Annexin V-FITC/PI staining based flow cytometry (Rvb-95.1%); format: functional; settings: dose 2 µM
M14 [20] = experiment: Induction of apoptosis in human M14 cells assessed as reduction in Bcl-2 expression at 2 uM by Western blot analysis; format: functional, cell-based
[21] = target: T1, Histone-lysine N-methyltransferase EHMT2 (Homo sapiens); experiment: Inhibition of G9a in human A-375 cells assessed as decrease in Notch1 expression at 2 uM by Western blot analysis; format: cell-based
M14 [22] = experiment: Induction of apoptosis in human M14 cells overexpressing NCID assessed as necrotic cells by Annexin V-FITC/PI staining based flow cytometry (Rvb-1.34%); format: functional; settings: dose 2 µM
A-375 [23] = experiment: Induction of apoptosis in human A-375 cells overexpressing NICD assessed as increase in cleaved Caspase-3 expression at 2 uM by Western blot analysis; format: functional, cell-based
M14 [24] = experiment: Antimigratory activity against human M14 cells overexpressing NICD at 2 uM by transwell assay; format: functional, cell-based; in short: as §2
M14 [25] = experiment: Induction of apoptosis in human M14 cells assessed as late apoptotic cells at 2 uM by Annexin V-FITC/PI staining based flow cytometry (reference value: 3.10%); format: functional
A-375 [26] = experiment: Induction of apoptosis in human A-375 cells assessed as increase in cleaved Caspase-3 expression at 2 uM by Western blot analysis; format: functional, cell-based

With `COc1cc2c(NC3CCN(C(C)C)CC3)nc(N3CCC(F)(F)CC3)nc2cc1OCCCN1CCCC1` the Activity (A-375 [1]) was “inactive”, the Activity [2] was “Non-Toxic” and the inhibition [3] was “Active”. For the same compound, the Activity (M14 [4]) was 3.59%, the Activity (M14 [5]) was 4.8% and the inhibition [6] was “Active”. The Activity (M14 [7]) was “inactive”, the Activity (M14 [8]) was “Active” and the Activity (A-375 [9]) was 3.59%. The Activity (A-375 [10]) was 89.8%, the Activity (A-375 [11]) was “Active” and the Activity (M14 [12]) was “inactive”. The Activity (A-375 [13]) was “Active”, the Activity (M14 [14]) was “Active” and the Activity (A-375 [15]) was “inactive”. The Activity (A-375 [16]) was 0.27%, the Activity (A-375 [17]) was “inactive” and the Activity (A-375 [18]) was “inactive”. For the same compound, the Activity (M14 [19]) was 94.9%, the Activity (M14 [20]) was “Active” and the inhibition [21] was “Active”. The Activity (M14 [22]) was 0.76%, the Activity (A-375 [23]) was “inactive” and the Activity (M14 [24]) was “inactive”. For the same compound, the Activity (M14 [25]) was 5.17% and the Activity (A-375 [26]) was “Active”.
